For data set [1], the system named is Bacillus subtilis. The experiment in a line: In vitro antibacterial activity against Bacillus subtilis ATCC 6633. In kind it is functional. In short, it runs like this: (§1)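 MIC measured by 2-fold serial agar dilution. The growth medium is given as Mueller–Hinton agar in the text and as sensitivity test agar in the table footnote. Value reported in µg/mL.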
Data set [2] concerns Escherichia coli. The data set is described as follows: (§2) In vitro antibacterial activity against Escherichia coli NHJ JC-2. In kind it is functional, escherichia colin. Summed up: as §1
In data set [3] the test system is Klebsiella pneumoniae. The experiment in a line: In vitro antibacterial activity against Klebsiella pneumoniae PCI-602. In kind it is functional. In short, it runs like this: as §1
Data set [4] is described as follows: Acute toxicity on intravenous injection in mice. In kind it is organism-based. To be noted: mouse, in vivo. In short, it runs like this: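 ddY male mice (20–25 g, five per group) given compound by intravenous injection. Compound was dissolved in 1 N NaOH, then brought up in phosphoric acid–saline buffer (pH 7.2). LD50 was determined 7 days later by the Weil method.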

Data set [5] in a line: Acute toxicity on oral administration in mice. In kind it is organism-based. To be noted: mouse, in vivo. In short, it runs like this: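 ddY male mice (20–25 g, five per group) were dosed orally with a suspension in 0.5% sodium carboxymethylcellulose. LD50 was determined 7 days later by the Weil method.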
The subject of data set [6] is Pseudomonas aeruginosa. The experiment in a line: In vitro antibacterial activity against Pseudomonas aeruginosa IFO 3445. In kind it is functional. In short, it runs like this:
as §1

Data set [7] concerns Proteus vulgaris. The experiment in a line: In vitro antibacterial activity against Proteus vulgaris OX-19. In kind it is functional. In short, it runs like this: as §1
Data set [8] relates to Staphylococcus epidermidis. The data set is described as follows: In vitro antibacterial activity against Staphylococcus epidermidis IAM 1296. In kind it is functional. Summed up:
as §1

Data set [9] relates to Serratia marcescens. The data set is described as follows: (§3) In vitro antibacterial activity against Serratia. In kind it is functional. Summed up: as §1
In data set [10] the test system is Salmonella typhimurium. The experiment in a line: In vitro antibacterial activity against Salmonella Typhimurium IID 971. In kind it is functional, Salmonella enterica subsp. enterica serovar Typhimurium. To be noted: Salmonella enterica. In short, it runs like this:
as §1

The test system of data set [11] is Staphylococcus aureus. The experiment in a line: In vitro antibacterial activity against […] aureus IID 803 -. In kind it is functional. Summed up:
as §1

Data set [12] relates to Staphylococcus aureus. The data set is described as follows: In vitro antibacterial activity against Staphylococcus aureus FDA 209P JC-1. In kind it is functional. In short, it runs like this: as §1
The test system of data set [13] is Escherichia coli. The data set is described as follows: In vitro antibacterial activity against Escherichia coli KC-14.
For data set [14], the system named is Escherichia coli. The experiment in a line: In vivo antibacterial activity against Escherichia coli KC-14 (po). In kind it is functional. In short, it runs like this: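 Oral protection test in mice infected with E. coli KC-14. Compound suspended in 0.5% sodium CMC and given orally 1 h after infection. ED50 (mg/kg) calculated from cumulative mortality on day 7 after infection by the shortened Weil method, with 95% confidence limits.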

Data set [15] has as its system Staphylococcus aureus. The data set is described as follows: In vitro antibacterial activity against Staphylococcus aureus FDA […] JC-1. In kind it is functional. Summed up:
(§4)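 MIC by 2-fold agar dilution on sensitivity test agar (Mueller–Hinton agar per text), in µg/mL.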

Data set [16] concerns Escherichia coli. The description is as §2. In kind it is functional, escherichia colin. In short, it runs like this: as §4
This is another data set of the same source.

Data set [17] concerns Serratia. The data set is described as §3. In kind it is functional. Summed up:
as §4

Data set [18] is described as follows: Concentration of liberated compound in serum after 60 min at the dose of 50 mg/kg (po). In kind it is functional, organism-based. On the set-up: dose 50 mg/kg. In short, it runs like this:
(§5)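 ddY male mice (20–25 g, five per group) got 50 mg/kg orally as a 0.5% CMC suspension and were killed by bleeding at 30, 60, 120 or 240 min. Serum was taken after centrifugation at 3000 rpm, 20 min, 4 °C, and deproteinised with 5% aqueous trichloroacetic acid. The released parent quinolone was measured by HPLC with UV detection on an ODS column. Mean ± SE.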

Data set [19] in a line: Concentration of liberated compound in serum after 120 min at the dose of 50 mg/kg (po). Further details: dose 50 mg/kg. In kind it is functional, organism-based. In short, it runs like this: as §5
The nature of data set [20]: Concentration of liberated compound in serum after 240 min at the dose of 50 mg/kg (po). In kind it is functional, organism-based. Further details: dose 50 mg/kg. In short, it runs like this:
as §5

The nature of data set [21]: Concentration of liberated compound in serum after 30 min at the dose of 50 mg/kg (po). In kind it is ADME, organism-based. Further details: dose 50 mg/kg. The note with it: in vivo, 0.5 h. In short, it runs like this: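 ddY male mice (20–25 g, five per group) given 50 mg/kg orally as a suspension in 0.5% CMC and killed by bleeding at 30 min. Serum was separated by centrifugation (3000 rpm, 20 min, 4 °C) and deproteinized with 5% aqueous trichloroacetic acid. Liberated NFLX was quantified by reversed-phase (ODS) HPLC with UV detection. Values are mean ± SE.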

In brackets after ≈: the same amount, converted by molar mass.

As usually defined, the MIC is the lowest concentration found to suppress growth. As usually defined, the LD50 is the dose at which mortality reaches 50%. Low values mean a more toxic substance, high ones a less toxic substance. `CCn1cc(C(=O)O)c(=O)c2cc(F)c(N3CCN(O)CC3)cc21`: the minimum inhibitory concentration (MIC) in data set [1] turned out to be 0.2 µg/mL (≈ 0.596 µM); in data set [2], 1.56 µg/mL (≈ 4.65 µM); in data set [3], 0.05 µg/mL (≈ 0.149 µM); in data set [6], 12.5 µg/mL (≈ 37.3 µM); in data set [7] it was 0.05 µg/mL (≈ 0.149 µM); in [8] it was 6.25 µg/mL (≈ 18.6 µM). Besides, the MIC in data set [9] was determined as 3.13 µg/mL (≈ 9.33 µM); in data set [10], 0.1 µg/mL (≈ 0.298 µM); in data set [11] it was 1.56 µg/mL (≈ 4.65 µM); in [12] it was 0.78 µg/mL (≈ 2.33 µM); in [13], 0.39 µg/mL (≈ 1.16 µM). The median lethal dose (LD50) in data set [4] is over 500 mg/kg; in data set [5], over 4000 mg/kg.

The term ED50 denotes the dose at which the effect has come halfway, by size or by number of responders. Low values mean greater potency, high ones weaker potency. As for `O=C(O)c1cn(C2CC2)c2cc(N3CCN(O)CC3)c(F)cc2c1=O`, the minimal inhibitory concentration (MIC) in [1] was found to be 0.39 µg/mL (≈ 1.12 µM); in data set [3], 0.025 µg/mL (≈ 0.072 µM); in data set [6] it was 1.56 µg/mL (≈ 4.49 µM); in data set [7], 0.05 µg/mL (≈ 0.144 µM); in data set [8], 1.56 µg/mL (≈ 4.49 µM); in [9], 0.78 µg/mL (≈ 2.25 µM). Besides, the MIC came to 0.025 µg/mL (≈ 0.072 µM) in data set [10]; 0.78 µg/mL (≈ 2.25 µM) in [11]; 0.39 µg/mL (≈ 1.12 µM) in data set [15]; 0.1 µg/mL (≈ 0.288 µM) in [16]; 0.025 µg/mL (≈ 0.072 µM) in data set [13]. Also, the ED50 in data set [14] worked out at 0.37 mg/kg. Besides, the LD50 in [5] is over 4000 mg/kg.

Regarding `O=C(O)c1cn(C2CC2)c2cc(N3CCNCC3)c(F)cc2c1=O` [CIPROFLOXACIN], the MIC was 0.39 µg/mL (≈ 1.18 µM) in data set [1]; 0.025 µg/mL (≈ 0.0754 µM) in data set [3]; 0.78 µg/mL (≈ 2.35 µM) in data set [6]; 0.05 µg/mL (≈ 0.151 µM) in data set [7]; 1.56 µg/mL (≈ 4.71 µM) in [8]; 0.2 µg/mL (≈ 0.604 µM) in data set [17]. For the same compound, the MIC was found to be 0.025 µg/mL (≈ 0.0754 µM) in data set [10], 0.78 µg/mL (≈ 2.35 µM) in [11], 0.39 µg/mL (≈ 1.18 µM) in data set [15] and 0.0125 µg/mL (≈ 0.0377 µM) in data set [13]. The same compound came in with an ED50 in data set [14] of 0.84 mg/kg.

As for `CCn1cc(C(=O)O)c(=O)c2cc(F)c(N3CCNCC3)cc21` [NORFLOXACIN], the Concentration in data set [18] turned out to be 2.8 µg/mL; in data set [19] it was 1.09 µg/mL; in data set [20], 0.47 µg/mL; in data set [21], 4.14 µg/mL. Moreover, the MIC in data set [1] worked out at 0.39 µg/mL (≈ 1.22 µM); in data set [3], 0.1 µg/mL (≈ 0.313 µM); in data set [6], 1.56 µg/mL (≈ 4.89 µM); in data set [7], 0.1 µg/mL (≈ 0.313 µM); in data set [8] it was 3.13 µg/mL (≈ 9.8 µM); in [17], 0.39 µg/mL (≈ 1.22 µM). Also, the MIC in data set [10] stood at 0.05 µg/mL (≈ 0.157 µM); in data set [11] it was 1.56 µg/mL (≈ 4.89 µM); in data set [15], 0.39 µg/mL (≈ 1.22 µM); in data set [16] it was 0.2 µg/mL (≈ 0.626 µM); in data set [13], 0.2 µg/mL (≈ 0.626 µM). Further, the LD50 in [4] is 314 mg/kg; in data set [5], over 4000 mg/kg.

Values taken from ChEMBL document CHEMBL1124996, “Synthesis of antimicrobial agents. 3. Syntheses and antibacterial activities of 7-(4-hydroxypiperazin-1-yl)quinolones” (J Med Chem, 1990).
